Data from ChEMBL document CHEMBL1125792, “Complexes of .NO with nucleophiles as agents for the controlled biological release of nitric oxide. Vasorelaxant effects” (J Med Chem, 1991).

Legend:
[1] = Rate constant for loss of chromophore; format: ADME
Outline: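 UV decay of the 230–260 nm chromophore. Compound dissolved in 0.01 M KOH, then diluted with a large excess of pH 7.4 phosphate buffer in a thermostated 37 °C cuvette. Spectra were recorded within 1–2 s and intermittently afterward. First-order k was taken from the slope of ln(A − A∞) versus time; t1/2 was derived from k.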

Oryctolagus cuniculus [2] = species on record: Oryctolagus cuniculus; experiment: Peak relaxation(Rm) of the vascular ring by the compound at highest concentration; format: functional
Oryctolagus cuniculus [3] = species on record: Oryctolagus cuniculus; experiment: Vasorelaxant activity against isolated vascular ring preparation from rabbit thoracic aorta; format: functional
Half-life was determined = details: pH 7.4 phosphate buffer at 37 °C

Compound | k [1] | EC50 (Oryctolagus cuniculus [3]) | half-life (Half-life was determined) | Rm (Oryctolagus cuniculus [2])
NCCCNCCCCN(CCCN)/[N+]([O-])=N\O | 0.0003 s⁻¹ | 6200 nM | 39 min | 56%
[Na+].[Na+].[O-][N+]([O-])=NO [ANGELI'S SALT] | 0.005 s⁻¹ | 590 nM | 2.3 min | 74%
N.N.O=NN(O)S(=O)(=O)O | 0.0017 s⁻¹ | 62000 nM | 6.8 min | 58%

Further lines, with some results ahead:

k [1] | EC50 (Oryctolagus cuniculus [3]) | half-life (Half-life was determined) | Compound | Rm (Oryctolagus cuniculus [2])
0.0051 s⁻¹ | 450 nM | 2.3 min | CC(C)N[N+]([O-])=N[O-].[Na+] | 85%
0.0054 s⁻¹ | 190 nM | 2.1 min | CCN(CC)/[N+]([O-])=N\[O-].[Na+] | 86%
